For one test, the target named is Histone deacetylase 2 (Homo sapiens, UniProt Q92769). The test is described as follows: Inhibition of human HDAC2 after 40 mins by fluorescence analysis.
Another test has as its system HCT-116. The test can be described thus: cells. In kind it is functional, cell-based. The conditions noted are these: Homo sapiens, HCT-116, 72 h.
A short description of test [1]: cells. In kind it is functional, cell-based. Particulars: Homo sapiens, NB-4, 72 h.
Test [2] is described as follows: cells. In kind it is functional, cell-based. The conditions noted are these: Homo sapiens, NCI-H460, 72 h.
For the next test, the system named is IGROV-1. The test is described as follows: Growth inhibition of human IGROV1 cells after 72 hrs. In kind it is functional, cell-based. The conditions noted are these: IGROV-1, 72 h. In outline:
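Cells exposed to compound for 72 h. Growth inhibition read by cell counting. IC50 (concentration giving 50% inhibition of cell growth) taken from dose–response curves. Values are means ± SD of three independent experiments.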

Test [3] concerns IGROV-1/Pt1 (Homo sapiens). The test is described as follows: Growth inhibition of human IGROV1/Pt1 cells after 72 hrs. Particulars: IGROV-1/Pt1, 72 h.
For the next test, the target named is Histone deacetylase 1 (Homo sapiens, UniProt Q13547). The test can be described thus: Inhibition of HDAC1 (unknown origin).
Chain of Histone deacetylase 1 (Q13547 whole entry): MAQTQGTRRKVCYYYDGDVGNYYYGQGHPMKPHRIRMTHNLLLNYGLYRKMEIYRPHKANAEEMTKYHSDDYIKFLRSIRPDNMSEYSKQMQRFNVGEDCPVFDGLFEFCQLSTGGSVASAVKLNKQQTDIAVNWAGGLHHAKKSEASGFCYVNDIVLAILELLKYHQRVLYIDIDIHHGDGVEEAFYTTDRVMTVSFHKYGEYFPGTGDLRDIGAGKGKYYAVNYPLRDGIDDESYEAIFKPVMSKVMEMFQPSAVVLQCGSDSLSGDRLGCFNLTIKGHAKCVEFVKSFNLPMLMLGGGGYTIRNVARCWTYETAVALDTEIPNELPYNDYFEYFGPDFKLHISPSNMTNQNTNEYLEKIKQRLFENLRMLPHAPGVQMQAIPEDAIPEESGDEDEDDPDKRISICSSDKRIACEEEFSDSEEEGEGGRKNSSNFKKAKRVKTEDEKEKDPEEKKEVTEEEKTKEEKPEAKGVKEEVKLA
Test [4] concerns the target T1, Protein deacetylase HDAC6 (Homo sapiens, UniProt Q9UBN7).
T1 sequence (Q9UBN7 whole entry): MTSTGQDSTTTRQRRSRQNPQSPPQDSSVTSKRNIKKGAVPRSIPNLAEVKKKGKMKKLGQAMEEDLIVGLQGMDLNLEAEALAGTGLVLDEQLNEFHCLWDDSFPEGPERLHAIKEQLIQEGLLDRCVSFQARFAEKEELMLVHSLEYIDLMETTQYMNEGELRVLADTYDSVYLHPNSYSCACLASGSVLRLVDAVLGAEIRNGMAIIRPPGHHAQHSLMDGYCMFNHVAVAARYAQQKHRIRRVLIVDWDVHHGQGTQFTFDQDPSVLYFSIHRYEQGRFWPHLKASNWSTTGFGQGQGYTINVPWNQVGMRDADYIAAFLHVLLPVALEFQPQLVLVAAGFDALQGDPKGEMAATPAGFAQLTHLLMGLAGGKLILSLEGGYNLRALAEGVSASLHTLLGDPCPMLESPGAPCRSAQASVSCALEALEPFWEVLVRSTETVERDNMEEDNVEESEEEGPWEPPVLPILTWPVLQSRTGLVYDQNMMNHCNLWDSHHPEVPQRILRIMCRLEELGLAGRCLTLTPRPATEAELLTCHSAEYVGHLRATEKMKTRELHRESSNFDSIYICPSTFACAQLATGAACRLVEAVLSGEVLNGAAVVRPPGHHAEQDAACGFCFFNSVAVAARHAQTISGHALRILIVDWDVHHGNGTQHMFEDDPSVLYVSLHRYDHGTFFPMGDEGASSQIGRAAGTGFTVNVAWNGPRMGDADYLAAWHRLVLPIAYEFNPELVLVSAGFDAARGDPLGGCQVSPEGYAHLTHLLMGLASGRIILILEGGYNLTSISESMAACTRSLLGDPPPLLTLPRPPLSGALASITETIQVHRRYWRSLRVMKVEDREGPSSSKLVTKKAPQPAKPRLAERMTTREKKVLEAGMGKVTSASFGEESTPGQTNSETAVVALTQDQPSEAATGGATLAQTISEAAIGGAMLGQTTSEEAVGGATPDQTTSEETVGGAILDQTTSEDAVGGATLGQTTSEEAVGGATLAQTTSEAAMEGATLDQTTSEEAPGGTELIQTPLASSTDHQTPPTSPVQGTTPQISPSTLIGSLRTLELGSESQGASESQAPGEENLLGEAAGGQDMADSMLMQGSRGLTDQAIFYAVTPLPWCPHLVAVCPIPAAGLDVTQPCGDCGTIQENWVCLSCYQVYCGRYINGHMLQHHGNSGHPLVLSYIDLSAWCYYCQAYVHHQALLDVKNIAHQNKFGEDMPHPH
The test is described as follows: Inhibition of HDAC6 (unknown origin).

SMILES strings stand for the structures. Some results are limits rather than exact numbers.

The values below come from ChEMBL document CHEMBL3621129, “Investigation on the ZBG-functionality of phenyl-4-yl-acrylohydroxamic acid derivatives as histone deacetylase inhibitors” (Bioorg Med Chem Lett, 2015).

A word on the IC50: it is the concentration at which inhibition is half-maximal. The low end stands for higher potency, the high end for lower potency.

Chain of Histone deacetylase 2 (Q92769 whole entry): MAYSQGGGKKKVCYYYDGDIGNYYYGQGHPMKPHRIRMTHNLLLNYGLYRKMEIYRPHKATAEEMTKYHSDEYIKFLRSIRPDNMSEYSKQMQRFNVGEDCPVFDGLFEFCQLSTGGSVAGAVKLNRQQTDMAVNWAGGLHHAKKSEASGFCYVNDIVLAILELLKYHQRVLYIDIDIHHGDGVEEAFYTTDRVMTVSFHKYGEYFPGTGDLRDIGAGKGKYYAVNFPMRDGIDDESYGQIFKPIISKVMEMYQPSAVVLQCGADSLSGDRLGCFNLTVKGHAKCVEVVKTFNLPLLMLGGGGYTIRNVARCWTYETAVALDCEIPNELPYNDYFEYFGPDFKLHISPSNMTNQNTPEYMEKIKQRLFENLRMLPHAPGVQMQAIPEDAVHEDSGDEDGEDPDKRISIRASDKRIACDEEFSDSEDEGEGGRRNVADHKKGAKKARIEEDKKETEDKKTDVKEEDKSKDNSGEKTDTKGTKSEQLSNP

As for `O=C(O)/C=C/c1ccc(-c2ccccc2)cc1`, the half-maximal inhibitory concentration (IC50) at Histone deacetylase 2 is > 5 µM; with HCT-116 it was > 20 µM; in the test “cells [1]” it was > 10 µM; in “cells [2]” it was > 20 µM.

Consider `NNC(=O)/C=C/c1ccc(-c2ccccc2)cc1`, for which the half-inhibitory concentration (IC50) is > 5 µM against Histone deacetylase 2; 7.6 µM with IGROV-1; 11.9 µM with HCT-116; 7.1 µM in the test “cells [1]”; > 20 µM in the test “cells [2]”; 25.1 µM in test [3].

In the case of `NNC(=O)N/C=C/c1ccc(-c2ccccc2)cc1`, the half-maximal inhibitory concentration (IC50) against Histone deacetylase 2 is > 5 µM; in the test with IGROV-1 it was 14.5 µM; in the test with HCT-116 it was 16.4 µM; in “cells [1]”, 9.8 µM; in the test “cells [2]” it was > 20 µM; in test [3], 26.7 µM.

As for `O=C(NO)N/C=C/c1ccc(-c2ccccc2)cc1`, the IC50 was found to be 1.05 µM on Histone deacetylase 2; 1.31 µM against Histone deacetylase 1; 1.05 µM in test [4]; 3.5 µM in the test with IGROV-1; 4 µM in the test with HCT-116; 1.96 µM in the test “cells [1]”. Also, the IC50 in the test “cells [2]” came to 9.5 µM; in test [3], 6.7 µM.

As for `O=C(N/C=C/c1ccc(-c2ccccc2)cc1)NOCc1ccccc1`, the concentration for half-maximal inhibition (IC50) against Histone deacetylase 2 is > 5 µM; in the test with IGROV-1, 40 µM; in the test with HCT-116, 40 µM; in “cells [1]” it was > 20 µM; in the test “cells [2]” it was > 20 µM; in test [3] it was > 50 µM.

For the compound `CC(=O)SCC(=O)/C=C/c1ccc(-c2ccccc2)cc1`, the IC50 was > 5 µM on Histone deacetylase 2; 26.4 µM with IGROV-1; 14 µM in the test on HCT-116; > 20 µM in the test “cells [1]”; > 20 µM in “cells [2]”; 18.7 µM in test [3].

Regarding `N#CSC/C=C/c1ccc(-c2ccccc2)cc1`, the half-inhibitory concentration (IC50) was > 5 µM at Histone deacetylase 2; 3.8 µM with IGROV-1; 12.6 µM in the test with HCT-116; > 20 µM in “cells [1]”; 9.4 µM in “cells [2]”; 58.1 µM in test [3].

As for `O=C1/C(=C/c2ccc(-c3ccccc3)cc2)CCN1O`, the IC50 against Histone deacetylase 2 is > 5 µM; in the test with IGROV-1, > 60 µM; with HCT-116, > 20 µM; in the test “cells [1]” it was > 20 µM; in “cells [2]”, > 20 µM; in test [3], > 60 µM.

As for `O=C(/C=C/c1ccc(-c2ccccc2)cc1)NO`, the IC50 was determined as 0.9 µM in “cells [1]”, 5.4 µM in “cells [2]” and 4 µM in test [3].

Consider `O=C(CCCCCCC(=O)Nc1ccccc1)NO` [VORINOSTAT], for which it took 2.2 µM to reach half-maximal inhibition in test [3] (IC50).
